According to paper PMC5084670 (Cancer Science, 2016):
Marks after values point to notes of the source that are not given here.

Assay: Phase I dose-escalation study: safety, adverse events
Format: in vivo, human
How it was run: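 Oral test compound was given once daily in 28-day cycles after a 7-day single-dose run-in, in Japanese and Hong Kong/Taiwan groups escalated separately. Toxicity was graded by CTCAE v3.0 using laboratory tests, physical examination, vital signs, weight and periodic ECG. DLTs were grade 3–4 events over the run-in plus cycle 1. MTD was set by an adaptive Bayesian logistic regression model with overdose control.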

[1] = group 1, 400 mg q.d. (n = 12), All grades
[2] = group 1, 400 mg q.d. (n = 12), Grade 3
[3] = group 1, 400 mg q.d. (n = 12), Grade 4
[4] = group 1, 600 mg q.d. (n = 9), All grades
[5] = group 1, 600 mg q.d. (n = 9), Grade 3
[6] = group 1, 600 mg q.d. (n = 9), Grade 4
[7] = group 1, All patients (n = 21), All grades
[8] = group 1, All patients (n = 21), Grade 3
[9] = group 1, All patients (n = 21), Grade 4
[10] = group 2, 400 mg q.d. (n = 12), All grades

In the case of Cc1c(C(=O)Nc2ccc(N3C[C@@H](C)O[C@@H](C)C3)nc2)cccc1-c1ccc(OC(F)(F)F)cc1 [Sonidegib], the “Maximum CK level” value (a patient receiving 600 mg) is reported as 40 400 IU/L, the “Myoglobin level at maximum CK level” value (a patient receiving 600 mg) is reported as 5320 ng/mL and the Deaths (both groups) is reported as “no deaths were reported”. For the same compound, the “Recommended dose (RD)” value (both groups, East Asian patients) was 400 mg q.d, the “Changes in electrocardiogram parameters” value (during the course of treatment) was “No clinically significant changes” and the “Recommended dose (RD)” value (group 1 (Japanese)) was 400 mg q.d. The “Grade 3 /4 Creatine kinase elevation during all study period” value (group 1 (Japanese), 400 mg qd, N = 12) was 2 (17) ^† n (%), the “Grade 3 /4 Creatine kinase elevation during all study period” value (group 1 (Japanese), 600 mg qd, N = 9) was 5 (56) ^† n (%) and the “Grade 3 /4 Creatine kinase elevation during all study period” value (group 1 (Japanese), All patients, N = 21) was 7 (33) n (%). For the same compound, the “DLT in cycle 1 (creatine kinase elevation)” value (group 1, 400 mg) was “single DLT”, the “Alopecia (drug-related adverse event)” value [1] was 2 (17) n (%) and the “Blood creatine kinase increased (drug-related adverse event)” value (“Blood creatine kinase increased” below) [1] was 2 (17) n (%). The “Decreased level of consciousness (drug-related adverse event)” value (shortened to “Decreased level of consciousness”) [1] was 0 (0) n (%), the “Dysgeusia (drug-related adverse event)” value [1] was 1 (8) n (%) and the “Fatigue (drug-related adverse event)” value [1] was 2 (17) n (%). For the same compound, the “Hepatic function abnormal (drug-related adverse event)” value (“Hepatic function abnormal” below) [1] was 2 (17) n (%), the “Hyperglycemia (drug-related adverse event)” value (shortened to “Hyperglycemia”) [1] was 0 (0) n (%) and the “Lymphopenia (drug-related adverse event)” value [1] was 0 (0) n (%). For the same compound, the “Muscle spasms (drug-related adverse event)” value (“Muscle spasms” for short) [1] was 1 (8) n (%), the “Muscle weakness (drug-related adverse event)” value (“Muscle weakness” below) [1] was 0 (0) n (%) and the “Myalgia (drug-related adverse event)” value [1] was 2 (17) n (%). The “Myoglobin blood increased (drug-related adverse event)” value (“Myoglobin blood increased” for short) [1] was 0 (0) n (%), the “Nausea (drug-related adverse event)” value [1] was 1 (8) n (%) and the “Rhabdomyolysis (drug-related adverse event)” value (“Rhabdomyolysis” below) [1] was 1 (8) n (%). For the same compound, the “Alopecia (drug-related adverse event)” value [2] was 0 (0) n (%), the “Blood creatine kinase increased” value [2] was 1 (8) n (%) and the “Decreased level of consciousness” value [2] was 0 (0) n (%). For the same compound, the “Dysgeusia (drug-related adverse event)” value [2] was 0 (0) n (%), the “Fatigue (drug-related adverse event)” value [2] was 0 (0) n (%) and the “Hepatic function abnormal” value [2] was 1 (8) n (%). The “Hyperglycemia” value [2] was 0 (0) n (%), the “Lymphopenia (drug-related adverse event)” value [2] was 0 (0) n (%) and the “Muscle spasms” value [2] was 0 (0) n (%). The “Muscle weakness” value [2] was 0 (0) n (%), the “Myalgia (drug-related adverse event)” value [2] was 0 (0) n (%) and the “Myoglobin blood increased” value [2] was 0 (0) n (%). For the same compound, the “Nausea (drug-related adverse event)” value [2] was 0 (0) n (%), the “Rhabdomyolysis” value [2] was 0 (0) n (%) and the “Alopecia (drug-related adverse event)” value [3] was 0 (0) n (%). For the same compound, the “Blood creatine kinase increased” value [3] was 0 (0) n (%), the “Decreased level of consciousness” value [3] was 0 (0) n (%) and the “Dysgeusia (drug-related adverse event)” value [3] was 0 (0) n (%). For the same compound, the “Fatigue (drug-related adverse event)” value [3] was 0 (0) n (%), the “Hepatic function abnormal” value [3] was 0 (0) n (%) and the “Hyperglycemia” value [3] was 0 (0) n (%). The “Lymphopenia (drug-related adverse event)” value [3] was 0 (0) n (%), the “Muscle spasms” value [3] was 0 (0) n (%) and the “Muscle weakness” value [3] was 0 (0) n (%). For the same compound, the “Myalgia (drug-related adverse event)” value [3] was 0 (0) n (%), the “Myoglobin blood increased” value [3] was 0 (0) n (%) and the “Nausea (drug-related adverse event)” value [3] was 0 (0) n (%). For the same compound, the “Rhabdomyolysis” value [3] was 1 (8) n (%), the “Additional patients with grade 3 or 4 CK elevation after cycle 1” value (group 1, 600 mg) was “four” and the “DLT in cycle 1 (creatine kinase elevation)” value (group 1, 600 mg) was “single DLT”. The “Alopecia (drug-related adverse event)” value [4] was 2 (22) n (%), the “Blood creatine kinase increased” value [4] was 5 (56) n (%) and the “Decreased level of consciousness” value [4] was 1 (11) n (%). The “Dysgeusia (drug-related adverse event)” value [4] was 2 (22) n (%), the “Fatigue (drug-related adverse event)” value [4] was 2 (22) n (%) and the “Hepatic function abnormal” value [4] was 3 (33) n (%). The “Hyperglycemia” value [4] was 1 (11) n (%), the “Lymphopenia (drug-related adverse event)” value [4] was 1 (11) n (%) and the “Muscle spasms” value [4] was 1 (11) n (%). For the same compound, the “Muscle weakness” value [4] was 1 (11) n (%), the “Myalgia (drug-related adverse event)” value [4] was 4 (44) n (%) and the “Myoglobin blood increased” value [4] was 1 (11) n (%). For the same compound, the “Nausea (drug-related adverse event)” value [4] was 2 (22) n (%), the “Rhabdomyolysis” value [4] was 1 (11) n (%) and the “Alopecia (drug-related adverse event)” value [5] was 0 (0) n (%). For the same compound, the “Blood creatine kinase increased” value [5] was 2 (22) n (%), the “Decreased level of consciousness” value [5] was 0 (0) n (%) and the “Dysgeusia (drug-related adverse event)” value [5] was 0 (0) n (%). The “Fatigue (drug-related adverse event)” value [5] was 0 (0) n (%), the “Hepatic function abnormal” value [5] was 1 (11) n (%) and the “Hyperglycemia” value [5] was 1 (11) n (%). The “Lymphopenia (drug-related adverse event)” value [5] was 1 (11) n (%), the “Muscle spasms” value [5] was 0 (0) n (%) and the “Muscle weakness” value [5] was 1 (11) n (%). For the same compound, the “Myalgia (drug-related adverse event)” value [5] was 0 (0) n (%), the “Myoglobin blood increased” value [5] was 1 (11) n (%) and the “Nausea (drug-related adverse event)” value [5] was 0 (0) n (%). The “Rhabdomyolysis” value [5] was 1 (11) n (%), the “Alopecia (drug-related adverse event)” value [6] was 0 (0) n (%) and the “Blood creatine kinase increased” value [6] was 2 (22) n (%). For the same compound, the “Decreased level of consciousness” value [6] was 1 (11) n (%), the “Dysgeusia (drug-related adverse event)” value [6] was 0 (0) n (%) and the “Fatigue (drug-related adverse event)” value [6] was 0 (0) n (%). The “Hepatic function abnormal” value [6] was 1 (11) n (%), the “Hyperglycemia” value [6] was 0 (0) n (%) and the “Lymphopenia (drug-related adverse event)” value [6] was 0 (0) n (%). The “Muscle spasms” value [6] was 0 (0) n (%), the “Muscle weakness” value [6] was 0 (0) n (%) and the “Myalgia (drug-related adverse event)” value [6] was 0 (0) n (%). For the same compound, the “Myoglobin blood increased” value [6] was 0 (0) n (%), the “Nausea (drug-related adverse event)” value [6] was 0 (0) n (%) and the “Rhabdomyolysis” value [6] was 0 (0) n (%). The “Alopecia (drug-related adverse event)” value [7] was 4 (19) n (%), the “Blood creatine kinase increased” value [7] was 7 (33) n (%) and the “Decreased level of consciousness” value [7] was 1 (5) n (%). For the same compound, the “Dysgeusia (drug-related adverse event)” value [7] was 3 (14) n (%), the “Fatigue (drug-related adverse event)” value [7] was 4 (19) n (%) and the “Hepatic function abnormal” value [7] was 5 (24) n (%). The “Hyperglycemia” value [7] was 1 (5) n (%), the “Lymphopenia (drug-related adverse event)” value [7] was 1 (5) n (%) and the “Muscle spasms” value [7] was 2 (10) n (%). For the same compound, the “Muscle weakness” value [7] was 1 (5) n (%), the “Myoglobin blood increased” value [7] was 1 (5) n (%) and the “Nausea (drug-related adverse event)” value [7] was 3 (14) n (%). For the same compound, the “Rhabdomyolysis” value [7] was 2 (10) n (%), the “Alopecia (drug-related adverse event)” value [8] was 0 (0) n (%) and the “Blood creatine kinase increased” value [8] was 3 (14) n (%). For the same compound, the “Decreased level of consciousness” value [8] was 0 (0) n (%), the “Dysgeusia (drug-related adverse event)” value [8] was 0 (0) n (%) and the “Fatigue (drug-related adverse event)” value [8] was 0 (0) n (%). The “Hepatic function abnormal” value [8] was 2 (10) n (%), the “Hyperglycemia” value [8] was 1 (5) n (%) and the “Lymphopenia (drug-related adverse event)” value [8] was 1 (5) n (%). For the same compound, the “Muscle spasms” value [8] was 0 (0) n (%), the “Muscle weakness” value [8] was 1 (5) n (%) and the “Myalgia (drug-related adverse event)” value [8] was 0 (0) n (%). The “Myoglobin blood increased” value [8] was 1 (5) n (%), the “Nausea (drug-related adverse event)” value [8] was 0 (0) n (%) and the “Rhabdomyolysis” value [8] was 1 (5) n (%). The “Alopecia (drug-related adverse event)” value [9] was 0 (0) n (%), the “Blood creatine kinase increased” value [9] was 2 (10) n (%) and the “Decreased level of consciousness” value [9] was 1 (5) n (%). For the same compound, the “Dysgeusia (drug-related adverse event)” value [9] was 0 (0) n (%), the “Fatigue (drug-related adverse event)” value [9] was 0 (0) n (%) and the “Hepatic function abnormal” value [9] was 1 (5) n (%). For the same compound, the “Hyperglycemia” value [9] was 0 (0) n (%), the “Lymphopenia (drug-related adverse event)” value [9] was 0 (0) n (%) and the “Muscle spasms” value [9] was 0 (0) n (%). The “Muscle weakness” value [9] was 0 (0) n (%), the “Myalgia (drug-related adverse event)” value [9] was 0 (0) n (%) and the “Myoglobin blood increased” value [9] was 0 (0) n (%). For the same compound, the “Nausea (drug-related adverse event)” value [9] was 0 (0) n (%), the “Rhabdomyolysis” value [9] was 1 (5) n (%) and the “Drug-related AE: abnormal hepatic function” value (group 1, all doses) was 24%. For the same compound, the “Drug-related AE: fatigue” value (group 1, all doses) was 19%, the “Drug-related AE: increase in CK levels” value (group 1, all doses) was 33% and the “Drug-related AE: myalgia” value (group 1, all doses) was 29%. The “Patients with at least one AE suspected to be related to sonidegib” value (group 1, n = 18) was 86%, the “Recommended dose (RD)” value (group 2 (Chinese/Taiwanese)) was 400 mg q.d and the “Grade 3 /4 Creatine kinase elevation during all study period” value (group 2 (Chinese/Taiwanese), 400 mg qd, N = 12) was 2 (17) n (%). The “Grade 3 /4 Creatine kinase elevation during all study period” value (group 2 (Chinese/Taiwanese), 600 mg qd, N = 8) was 1 (13) n (%), the “Grade 3 /4 Creatine kinase elevation during all study period” value (group 2 (Chinese/Taiwanese), 800 mg qd, N = 4) was 2 (50) n (%) and the “Grade 3 /4 Creatine kinase elevation during all study period” value (group 2 (Chinese/Taiwanese), All patients, N = 24) was 5 (21) n (%). The “Blood creatine kinase increased” value [10] was 6 (50) n (%), the “Decreased appetite (drug-related adverse event)” value [10] was 0 (0) n (%) and the “Diarrhea (drug-related adverse event)” value [10] was 0 (0) n (%). The “Dizziness (drug-related adverse event)” value [10] was 0 (0) n (%).
